# Screening results as filed in PubChem BioAssay.
# In the library only some 2.5% were active in any assay of this set; here they are far more common.
# SENP1 inh: human SENP1 catalytic domain inhibitors, primary screen, biochemical, FRET, uHTS | Sentrin-specific protease 1 (Homo sapiens), Q9P0U3 | recombinant SENP1 catalytic domain, CyPet-SUMO1-YPet FRET cleavage | inhibition, % at 10 µM | 360,000 compounds, 0.21% hits | AID 624204, 2012;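 active = inhibition at least 30% at 10 µM, raw YFP signal under a set limit, fluorescence ratio 0.5 to 1.5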;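 note: 0% = enzyme with DMSO and 100% = no enzyme wells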
# Target sequence (Q9P0U3 419-644 limits assumed): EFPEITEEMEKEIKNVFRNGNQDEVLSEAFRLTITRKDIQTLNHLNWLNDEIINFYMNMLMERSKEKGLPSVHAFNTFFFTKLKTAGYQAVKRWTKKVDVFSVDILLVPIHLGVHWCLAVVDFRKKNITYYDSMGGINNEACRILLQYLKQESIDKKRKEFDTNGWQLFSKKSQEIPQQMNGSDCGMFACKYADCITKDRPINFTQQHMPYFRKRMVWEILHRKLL
#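 material = recombinant human SENP1 catalytic domain, His6-tagged | quantity = 20 pM enzyme | reagent = 25 nM SUMO1 FRET substrate | compound dosing = 10 µM single point, 0.5% DMSO | timing = 50 min enzyme reaction, room temperature, light-protected | detection = FRET, CFP and YFP emission | control set = no-enzyme low, enzyme-DMSO high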
# SENP8 block-1: human SENP8 protease inhibitors, primary screen, biochemical, fluorescence, Nedd8 protein substrate, uHTS; 360,000 compounds, 0.64% hits; Sentrin-specific protease 8 (Homo sapiens), Q96LD8; recombinant SENP8; inhibition, % at 20 µM; in the data active = inhibition mostly above about 40%, no sharp cut-off; inactive = mostly below about 27%
# Target sequence (Q96LD8 whole entry, looked up): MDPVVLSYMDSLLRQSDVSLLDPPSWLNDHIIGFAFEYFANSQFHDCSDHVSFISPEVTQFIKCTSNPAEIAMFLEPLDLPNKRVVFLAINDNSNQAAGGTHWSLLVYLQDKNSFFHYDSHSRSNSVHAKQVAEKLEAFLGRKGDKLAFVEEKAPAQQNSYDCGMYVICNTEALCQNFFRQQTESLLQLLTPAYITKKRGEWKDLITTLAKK
# SENP7 block: SENP7 protease inhibitors, primary screen, biochemical, luminescence, uHTS; recombinant SENP7, Z-RLRGG-aminoluciferin luminescence, 40 min; inhibition, % at 5 µM; 330,000 compounds, 1.5% hits;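 active = inhibition above about 50% at the single test dose, limit read from the data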;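 note: plate controls were DMSO with enzyme for no effect and no enzyme buffer wells for full effect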
# SENP6 inh: SENP6 protease inhibitors, primary screen, biochemical, luminescence, uHTS | Recombinant SENP6 catalytic domain, aminoluciferin luminescence | inhibition, % at 10 µM | Sentrin-specific protease 6 (Homo sapiens), Q9GZR1 | 330,000 compounds, 1.8% hits;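 active = inhibition above about 50% at the single tested dose, limit read from the data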;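 note: plate controls were DMSO wells with enzyme for no effect and DMSO wells lacking enzyme for full effect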
# SENP8 block-2: SENP8 protease inhibitors, primary screen, biochemical, luminescence; Sentrin-specific protease 8 (Homo sapiens), Q96LD8; purified SENP8, Z-RLRGG-aminoluciferin cleavage; inhibition, % at 10 µM; 330,000 compounds, 1.2% hits; in the data active = inhibition above about 50%
# SENP8 inh conf: human SENP8 protease inhibitors, confirmation, biochemical, Nedd8 protein substrate, single concentration; 1,400 compounds, 15% hits; inhibition, % at 25 µM; purified SENP8, Nedd8-AMC/pro-Nedd8 cleavage fluorescence, 30 min; shares compounds with SENP8 block-1; in the data active = inhibition mostly above about 39%, no sharp cut-off; inactive = mostly below about 34%
# * = called active by the depositor; i = inactive; . = no result given; ! = a repeat was not active.
SMILES,SENP1 inh,SENP8 block-1,SENP7 block,SENP6 inh,SENP8 block-2,SENP8 inh conf
COc1ccc(CCC(C)NC2CCCCCCC2)cc1 (stereo not given),1,49*,1,-53,-3,-7
O=[N+]([O-])c1ccc(Sc2ccccc2Cl)nc1,0,40*,-3,-11,-2,8
COc1ccc(C2C(C(C)=O)=C(O)C(=O)N2C)c(OC)c1 (stereo not given),1,42*,10,-5,-3,26
COc1ccc(C(=O)CNc2ccc(C)cc2C)cc1,-2,54*,13,-7,-7,14
COc1cccc(NC(=O)NC2CCCCCCC2)c1,2,15,-16,-8,-2,.
C[C@@H]1COc2cccc(N3CCSCC3)c2S(=O)(=O)N1,2,8,.,.,.,.
COc1ccc(NC2=CC(=O)CC(c3ccccc3)C2)cc1 (stereo not given),1,2,2,-13,7,.
O=C(Cc1cc(=O)[nH][nH]1)N/N=C/c1c(Cl)cccc1Cl,2,44*!,-4,11,4,19
Cc1cc(=O)n2[nH]c(N)c(N=Nc3ccccc3)c2n1,1,16,.,.,.,.
CCN1C(=S)SC(=O)C1=C1C=C(C)OC(C)=C1,-61,48*,-4,-14,-20,6
O=C(O)c1cc(NC(=O)c2ccc3c(c2)C(=O)N(Cc2cccnc2)C3=O)cc(C(=O)O)c1,4,10,-1,4,-6,.
COc1cc(NC(=O)c2cc(-c3ccco3)on2)cc(OC)c1OC,1,4,-12,-17,9,.
COc1ccc(CNC(=O)[C@@H](NC(=O)C2CCN(C(=O)[C@@H](N)CC(C)C)CC2)C(C)C)cc1,1,52*,13,-10,-6,9
O=C(Nc1ccc(Br)cc1F)c1cccnc1,1,17,-3,-8,-4,.
O=C(O)c1ccccc1/C=N/NC(=S)NC1CCCCC1,1,46*,7,2,8,1
Cc1cc(C(=O)OCC(=O)N2CCC(c3ccccc3)=N2)ccc1[N+](=O)[O-],2,21,-3,-8,-13,.
COc1ccc2nc(N3C(=O)CNC3=S)sc2c1,-2,-13,43,43,29,.
O=C(C[C@H]1C[C@@H]2c3cc(NC(=O)c4cccnc4)ccc3O[C@@H]2[C@H](CO)O1)NCc1ccncc1,-4,-10,.,.,.,.
Cc1ccc(C(=O)Oc2oc(-c3ccccc3)nc2C=Nc2ccc(N(C)C)cc2)cc1,-24,3,-15,-19,-13,.
Nc1ccc(NC(=O)c2cccs2)c(Cl)c1,0,0,-9,-8,-5,.
N/C(=N\OC(=O)c1cccc(Cl)c1)c1cccnc1,-1,16,15,46,7,.
CC(=O)c1cccc(NC(=O)C2CCCN2S(=O)(=O)c2cccs2)c1 (stereo not given),1,41*,.,.,.,17
CC(=O)c1sc(NC(=O)CCCOc2ccc(Cl)cc2)nc1C,-2,7,-11,1,3,.
COc1ccc(N2CSC3=C(C#N)C(c4cccc(OC)c4OC)CC(=O)N3C2)cc1 (stereo not given),-34,-16,10,4,12,.
c1cncc(C2SCCCS2)c1,-1,8,.,.,.,.
Cc1c(N)cccc1N,4,20,4,6,14,.
CC1CN(c2ccc([N+](=O)[O-])c(NCCOc3ccc(Cl)cc3)c2)CC(C)N1 (stereo not given),2,46*,-1,2,-6,16
CCCn1c(N)c(C(=O)CSc2nc(C)nc3sc(C)c(C)c23)c(=O)[nH]c1=O,1,-8,6,0,1,.
CCOC(=O)c1ccc(NC(=O)CCN2C(=O)C3CC=CCC3C2=O)cc1 (stereo not given),1,34*,1,-2,2,7
CCc1nnc(N/N=C/c2ccc(N3CCC(C)CC3)c([N+](=O)[O-])c2)n1N,2,62*,19,-17,0,43*
